Measurements as given in ChEMBL document CHEMBL1671856, “Chemical target validation studies of aminopeptidase in malaria parasites using alpha-aminoalkylphosphonate and phosphonopeptide inhibitors” (Antimicrob Agents Chemother, 2008).

How the values were obtained:
[1] = tested on: Plasmodium falciparum; assay: Antimalarial activity against Plasmodium falciparum 3D7 infected in O-positive human erythrocytes assessed as growth inhibition by LDH assay; type: functional
In short: (§1)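 Asynchronous asexual blood-stage P. falciparum 3D7 were cultured in O+ erythrocytes and exposed to compounds for 72 h. Growth was read by the spectrophotometric parasite lactate dehydrogenase absorbance assay. IC50 values were determined graphically from dose-response curves.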

[2] = tested on: Plasmodium falciparum; assay: Antimalarial activity against Plasmodium falciparum 3D7 infected in O-positive human erythrocytes after 72 hrs; type: functional, organism-based; settings: 3D7, 72 h; in short: as §1
[3] = biological target: T1, Leucine aminopeptidase (Plasmodium falciparum 3D7) (UniProt Q8IL11); assay: Inhibition of leucyl aminopeptidase activity in Plasmodium falciparum 3D7 at 10 uM using Leu-AMC as a substrate by spectrophotometer
T1 sequence (whole entry): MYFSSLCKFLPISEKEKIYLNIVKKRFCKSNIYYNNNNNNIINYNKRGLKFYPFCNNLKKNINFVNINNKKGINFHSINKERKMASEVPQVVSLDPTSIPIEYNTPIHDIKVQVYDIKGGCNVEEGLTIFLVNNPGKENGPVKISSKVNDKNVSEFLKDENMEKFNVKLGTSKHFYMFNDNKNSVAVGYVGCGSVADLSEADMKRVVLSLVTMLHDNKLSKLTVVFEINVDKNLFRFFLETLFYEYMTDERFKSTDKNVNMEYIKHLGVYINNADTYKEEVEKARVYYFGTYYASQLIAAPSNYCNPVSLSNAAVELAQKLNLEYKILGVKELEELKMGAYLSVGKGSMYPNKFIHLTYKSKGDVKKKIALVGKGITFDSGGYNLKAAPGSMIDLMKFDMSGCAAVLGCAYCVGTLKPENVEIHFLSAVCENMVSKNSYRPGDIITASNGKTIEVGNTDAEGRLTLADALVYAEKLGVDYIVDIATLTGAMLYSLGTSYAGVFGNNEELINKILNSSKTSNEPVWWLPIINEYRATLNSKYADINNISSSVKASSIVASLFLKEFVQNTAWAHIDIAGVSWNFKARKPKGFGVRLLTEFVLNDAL
In short: (§2)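 Cytosolic extract came from free parasites released from infected erythrocytes, then three freeze-thaw cycles and centrifugation at 12,000 x g, 4°C, 20 min. Extract (25 µg/ml final) was preincubated with 0.1 or 10 µM inhibitor in 50 mM Tris-Cl pH 8.0, with or without 1 mM CoCl2, for 15 min at 37°C. Leu-AMC or Ala-AMC (10 µM final) was added. AMC release was read over 30 min (ex 370/em 440 nm).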

[4] = biological target: T1, Leucine aminopeptidase (Plasmodium falciparum 3D7); assay: Inhibition of leucyl aminopeptidase activity in Plasmodium falciparum 3D7 at 10 uM using Leu-AMC as a substrate by spectrophotometer in presence of 1 mM CoCl2
[5] = tested on: Plasmodium falciparum; assay: Inhibition of alanyl aminopeptidase activity in Plasmodium falciparum 3D7 at 10 uM using Ala-AMC as a substrate by spectrophotometer; in short: as §2
[6] = tested on: Plasmodium falciparum; assay: Inhibition of alanyl aminopeptidase activity in Plasmodium falciparum 3D7 at 0.1 uM using Ala-AMC as a substrate by spectrophotometer; in short: as §2
[7] = biological target: T1, Leucine aminopeptidase (Plasmodium falciparum 3D7); assay: Inhibition of leucyl aminopeptidase activity in Plasmodium falciparum 3D7 at 0.1 uM using Leu-AMC as a substrate by spectrophotometer in presence of 1 mM CoCl2
[8] = biological target: T1, Leucine aminopeptidase (Plasmodium falciparum 3D7); assay: Inhibition of leucyl aminopeptidase activity in Plasmodium falciparum 3D7 at 0.1 uM using Leu-AMC as a substrate by spectrophotometer; in short: as §2
[9] = biological target: T2, Aminopeptidase N (Sus scrofa, UniProt P15145); assay: Inhibition of pig kidney microsomal aminopeptidase N
T2 sequence (P15145 whole entry): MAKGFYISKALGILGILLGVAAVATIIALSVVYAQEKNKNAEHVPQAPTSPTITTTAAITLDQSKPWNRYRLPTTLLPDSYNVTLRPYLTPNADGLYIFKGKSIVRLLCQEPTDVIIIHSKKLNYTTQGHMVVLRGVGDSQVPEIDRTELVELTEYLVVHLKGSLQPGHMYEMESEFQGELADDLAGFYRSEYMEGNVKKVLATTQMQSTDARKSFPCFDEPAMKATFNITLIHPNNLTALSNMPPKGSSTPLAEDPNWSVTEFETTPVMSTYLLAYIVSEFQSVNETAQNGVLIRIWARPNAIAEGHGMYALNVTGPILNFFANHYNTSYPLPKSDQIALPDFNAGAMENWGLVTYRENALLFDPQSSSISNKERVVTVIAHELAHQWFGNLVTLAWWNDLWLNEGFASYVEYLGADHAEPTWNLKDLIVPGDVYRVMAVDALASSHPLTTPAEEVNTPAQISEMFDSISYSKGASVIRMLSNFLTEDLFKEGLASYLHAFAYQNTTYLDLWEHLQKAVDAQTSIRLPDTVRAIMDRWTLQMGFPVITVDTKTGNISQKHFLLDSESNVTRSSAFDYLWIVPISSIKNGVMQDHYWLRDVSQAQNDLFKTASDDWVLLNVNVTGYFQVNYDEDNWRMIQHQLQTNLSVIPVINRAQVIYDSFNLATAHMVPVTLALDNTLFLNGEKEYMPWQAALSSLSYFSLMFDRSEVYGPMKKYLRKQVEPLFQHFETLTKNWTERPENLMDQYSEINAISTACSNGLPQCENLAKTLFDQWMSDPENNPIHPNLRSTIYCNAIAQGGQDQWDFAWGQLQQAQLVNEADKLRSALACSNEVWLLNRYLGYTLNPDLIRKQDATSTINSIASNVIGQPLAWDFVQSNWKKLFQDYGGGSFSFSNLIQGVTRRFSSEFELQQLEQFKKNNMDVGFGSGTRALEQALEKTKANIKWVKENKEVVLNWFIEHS

[10] = Inhibition of porcine kidney leucyl aminopeptidase; set-up: species or system Sus scrofa

NC(Cc1ccc(O)cc1)P(=O)(O)O (racemic)
inhibition (INH) [1]: 1% | IC50 [2]: > 256 µM | inhibition [3]: 8%

CCC(C)C(N)P(=O)(O)O (stereo in doubt; D29) [listing 1 of 2 here]
inhibition [3]: 9%

CCCC(C)C(N)P(=O)(O)O (stereo in doubt; D31) [listing 1 of 2 here]
inhibition (INH) [1]: 2%

COc1ccc(C(N)P(=O)(O)O)cc1O (racemic)
inhibition [4]: 71% | inhibition at 10 µM [5]: 43% | inhibition at 0.1 µM [6]: 0% | inhibition [7]: 46% | IC50 [2]: 65 µM | inhibition [3]: 39% | inhibition [8]: 5%

NC(c1cccc(O)c1)P(=O)(O)O (racemic)
inhibition (INH) [1]: 34% | IC50 [2]: > 256 µM | inhibition [3]: 6%

CC(CCNC(=O)C(N)Cc1ccccc1)P(=O)(O)O (configuration not stated)
inhibition [4]: 0% | inhibition at 10 µM [5]: 0% | inhibition at 0.1 µM [6]: 0% | inhibition [7]: 1% | IC50 [2]: 135 µM | inhibition [3]: 4% | inhibition [8]: 0%

Cl.NC(Cc1ccccc1)C(=O)NCCC(O)P(=O)(O)O (configuration not stated)
inhibition (INH) [1]: 10% | IC50 [2]: > 256 µM | inhibition [3]: 9%

CC(C)C[C@@H](N)P(=O)(O)O
inhibition (INH) [1]: 1% | Ki [9]: 53 µM | IC50 [2]: > 256 µM | inhibition [3]: 2%

NC(c1ccc(O)cc1)P(=O)(O)O (racemic)
inhibition (INH) [1]: 14% | IC50 [2]: > 256 µM | inhibition [3]: 8%

CCCCC(CC)C(N)P(=O)(O)O (stereo in doubt; D32) [listing 1 of 2 here]
inhibition [3]: 1%

NC(CC1CCCC1)P(=O)(O)O (racemic)
inhibition (INH) [1]: 17% | IC50 [2]: > 256 µM | inhibition [3]: 37%

CCCC(C)C(N)P(=O)(O)O (stereo in doubt; D30) [listing 1 of 2 here]
inhibition [3]: 11%

N[C@H](C1CCCCC1)P(=O)(O)O
inhibition (INH) [1]: 7% | Ki [9]: > 2000 µM | IC50 [2]: > 256 µM | inhibition [3]: 8% | Ki [10]: 6.96 µM

CCC(CC)[C@H](N)P(=O)(O)O
inhibition (INH) [1]: 15% | IC50 [2]: > 256 µM | inhibition [3]: 10%

NC(c1ccccc1)C(O)P(=O)(O)O (configuration not stated)
inhibition (INH) [1]: 0% | IC50 [2]: > 256 µM | inhibition [3]: 5%

CCC(C)C(N)P(=O)(O)O (stereo in doubt; D28) [listing 1 of 2 here]
inhibition (INH) [1]: 22% | IC50 [2]: > 256 µM

CCCC(C)C(N)P(=O)(O)O (stereo in doubt; D31) [listing 2 of 2 here]
inhibition [3]: 3%

NC(c1ccc(O)c(O)c1)P(=O)(O)O (racemic)
inhibition (INH) [1]: 5% | IC50 [2]: > 256 µM | inhibition [3]: 7%

CCC(C)C(N)C(O)P(=O)(O)O (configuration not stated)
inhibition (INH) [1]: 1% | IC50 [2]: > 256 µM | inhibition [3]: 5%

CCC(C)C(N)P(=O)(O)O (stereo in doubt; D28) [listing 2 of 2 here]
inhibition [3]: 9%

CCCCC(CC)C(N)P(=O)(O)O (stereo in doubt; D33) [listing 1 of 2 here]
inhibition [3]: 11%

CC(C)C(NC(=O)C(N)Cc1ccccc1)P(=O)(O)O (configuration not stated)
inhibition (INH) [1]: 7% | IC50 [2]: > 256 µM | inhibition [3]: 12%

CCCC(C)C(N)P(=O)(O)O (stereo in doubt; D30) [listing 2 of 2 here]
inhibition (INH) [1]: 14% | IC50 [2]: > 256 µM

COc1ccc(C(N)P(=O)(O)O)cc1 (racemic)
inhibition [4]: 73% | inhibition at 10 µM [5]: 52% | inhibition at 0.1 µM [6]: 2% | inhibition [7]: 38% | IC50 [2]: 57 µM | inhibition [3]: 43% | inhibition [8]: 2%

NC(C1CCC1)P(=O)(O)O (racemic)
inhibition (INH) [1]: 8% | IC50 [2]: > 256 µM | inhibition [3]: 6%

CCC(C)C(N)P(=O)(O)O (stereo in doubt; D29) [listing 2 of 2 here]
inhibition (INH) [1]: 0%

COc1ccc(C(N)P(=O)(O)O)cc1OC (racemic)
inhibition [4]: 70% | inhibition at 10 µM [5]: 76% | inhibition at 0.1 µM [6]: 0% | inhibition [7]: 20% | IC50 [2]: 53 µM | inhibition [3]: 71% | inhibition [8]: 6%

NC(c1ccc2ccccc2c1)C(O)P(=O)(O)O (configuration not stated)
inhibition (INH) [1]: 11% | IC50 [2]: > 128 µM | inhibition [3]: 17%

CCCCC(CC)C(N)P(=O)(O)O (stereo in doubt; D33) [listing 2 of 2 here]
inhibition (INH) [1]: 17% | IC50 [2]: > 256 µM

CC(C)C[C@H](N)P(=O)(O)O [LEUCINE PHOSPHONIC ACID]
inhibition [4]: 52% | inhibition (INH) [1]: 30% | inhibition at 10 µM [5]: 24% | inhibition at 0.1 µM [6]: 0% | inhibition [7]: 9% | IC50 [2]: > 128 µM | inhibition [3]: 15% | inhibition [8]: 0%

CCC(CC)[C@@H](N)P(=O)(O)O
inhibition (INH) [1]: 0% | IC50 [2]: > 256 µM | inhibition [3]: 6%

NC(CCc1ccccc1)P(=O)(O)Oc1ccccc1 (racemic)
inhibition [4]: 73% | inhibition at 10 µM [5]: 92% | inhibition at 0.1 µM [6]: 12% | inhibition [7]: 19% | IC50 [2]: 25 µM | inhibition [3]: 90% | inhibition [8]: 8%

CCCCC(CC)C(N)P(=O)(O)O (stereo in doubt; D32) [listing 2 of 2 here]
inhibition (INH) [1]: 0%

NC(C1CC1)P(=O)(O)O (racemic)
inhibition (INH) [1]: 0% | IC50 [2]: > 256 µM | inhibition [3]: 6%

CC(C)C[C@H](N)[C@@H](N)P(=O)(O)O
inhibition (INH) [1]: 14% | IC50 [2]: > 256 µM | inhibition [3]: 6%
